Results on 46 compounds are retold here after ChEMBL document CHEMBL1123784, “Quantitative structure-activity relationship of triazine-antifolate inhibition of Leishmania dihydrofolate reductase and cell growth” (J Med Chem, 1987).

Assay [1] deals with Bifunctional dihydrofolate reductase-thymidylate synthase (Leishmania major, UniProt P07382). Briefly: Inhibition of dihydrofolate reductase (DHFR) from Leishmania major. The settings on record: read-out: Log 1/Ki (converted).
The next assay deals with Leishmania major. As to the kind of experiment: Growth inhibition against Leishmania major promastigotes in culture. Type of assay: functional, organism-based. The settings on record: read-out: Log 1/EC50 (converted). In short, it runs like this: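 Seeded at 5 × 10⁶ cells/mL with four to six inhibitor concentrations spanning the I50. Coulter-counted daily for 5 days or until out of log phase. EC50 = concentration halving growth rate versus drug-free medium, from log dose vs percent growth plot.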

Molecules are shown by their SMILES.

Chain of Bifunctional dihydrofolate reductase-thymidylate synthase (P07382 whole entry): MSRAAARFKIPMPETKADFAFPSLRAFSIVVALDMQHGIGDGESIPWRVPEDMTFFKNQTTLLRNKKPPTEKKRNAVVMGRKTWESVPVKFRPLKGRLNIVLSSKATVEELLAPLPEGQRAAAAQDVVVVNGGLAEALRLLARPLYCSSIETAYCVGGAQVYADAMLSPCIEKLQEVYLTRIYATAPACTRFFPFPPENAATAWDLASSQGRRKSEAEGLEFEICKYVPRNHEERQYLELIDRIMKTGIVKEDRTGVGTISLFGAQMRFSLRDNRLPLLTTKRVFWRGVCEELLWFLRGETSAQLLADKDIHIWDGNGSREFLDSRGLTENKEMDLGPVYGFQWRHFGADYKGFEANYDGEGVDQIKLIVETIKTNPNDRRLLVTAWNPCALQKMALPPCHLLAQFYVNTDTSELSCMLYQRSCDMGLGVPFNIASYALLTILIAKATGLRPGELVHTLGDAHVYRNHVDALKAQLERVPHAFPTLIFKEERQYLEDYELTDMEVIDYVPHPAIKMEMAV

As for `CCCCCCCCCOc1cccc(N2C(N)=NC(N)=NC2(C)C)c1`, in assay [1], the Ki is 302 nM.

As for `CC1(C)N=C(N)N=C(N)N1c1cccc(C[Se]c2ccccc2)c1`, in assay [1], the Ki is 275 nM.

In the case of `CC(C)c1cccc(OCc2cccc(N3C(N)=NC(N)=NC3(C)C)c2)c1`, the Ki in assay [1] was 174 nM. In addition, the EC50 in the assay on Leishmania major is 57.5 µM.

With `CC1(C)N=C(N)N=C(N)N1c1cccc(CNc2cc(C(N)=O)cc(C(N)=O)c2)c1`, the Ki in assay [1] was 513 nM. In the assay with Leishmania major, the EC50 was 501 µM.

For `CC1(C)N=C(N)N=C(N)N1c1cccc(CNc2ccc(Cl)cc2)c1`, in assay [1], the Ki was 661 nM. Moreover, the EC50 with Leishmania major was 263 µM.

For `CC1(C)N=C(N)N=C(N)N1c1cccc(COc2cccc(-c3ccccc3)c2)c1`, the Ki in assay [1] was 17 nM. Further, the EC50 in the assay with Leishmania major was 22.9 µM.

Regarding `CC1(C)N=C(N)N=C(N)N1c1cccc(COc2cccc3ccccc23)c1`, in assay [1], the Ki was 39.8 nM. Also, the EC50 in the assay on Leishmania major is 51.3 µM.

Regarding `Cc1cccc(OCc2cccc(N3C(N)=NC(N)=NC3(C)C)c2)c1`, the Ki in assay [1] was 427 nM. Further, in the assay on Leishmania major, the EC50 was 219 µM.

Take `CC1(C)N=C(N)N=C(N)N1c1cccc(COc2cccc(NC(N)=O)c2)c1`: the Ki in assay [1] is 91.2 nM.

`CCCCCCCCCc1cccc(N2C(N)=NC(N)=NC2(C)C)c1`: the Ki in assay [1] is 20.9 nM. Moreover, in the assay with Leishmania major, the EC50 is 8.51 µM.

On to `CC1(C)N=C(N)N=C(N)N1c1cccc(OCCOc2cccc(C(F)(F)F)c2)c1`, for which, in assay [1], the Ki is 251 nM. Moreover, the EC50 with Leishmania major was 126 µM.

For the compound `CC(=O)Nc1cccc(OCc2cccc(N3C(N)=NC(N)=NC3(C)C)c2)c1`, the Ki in assay [1] is 75.9 nM.

On to `CC1(C)N=C(N)N=C(N)N1c1cccc([N+](=O)[O-])c1`, for which, in assay [1], the Ki is 10000 nM.

For `CCc1cccc(N2C(N)=NC(N)=NC2(C)C)c1`, the Ki in assay [1] is 1950 nM.

With `CC1(C)N=C(N)N=C(N)N1c1cccc(C(N)=O)c1`, the Ki in assay [1] was 117000 nM.

As to `CCCCCc1ccc(OCc2cccc(N3C(N)=NC(N)=NC3(C)C)c2)cc1`, the Ki in assay [1] was 339 nM.

In the case of `CC1(C)N=C(N)N=C(N)N1c1cccc(SCc2ccccc2)c1`, in assay [1], the Ki is 224 nM.

Regarding `CC1(C)N=C(N)N=C(N)N1c1cccc(CSc2ccccc2)c1`, in assay [1], the Ki is 407 nM.

For the compound `CCCCCCOc1cccc(N2C(N)=NC(N)=NC2(C)C)c1`, the Ki in assay [1] was 3980 nM.

Regarding `CC1(C)N=C(N)N=C(N)N1c1cccc(C(O)c2ccccc2)c1` (stereo not drawn), the Ki in assay [1] was 42700 nM.

On to `CC1(C)N=C(N)N=C(N)N1c1cccc(SCc2ccc(Cl)cc2)c1`, for which the Ki in assay [1] was 110 nM. Also, the EC50 in the assay on Leishmania major is 60.3 µM.

`CCCCCCCCCCCCc1cccc(N2C(N)=NC(N)=NC2(C)C)c1`: the Ki in assay [1] is 72.4 nM. Also, the EC50 in the assay with Leishmania major is 7.94 µM.

For the compound `CC1(C)N=C(N)N=C(N)N1c1cccc(CNc2ccc(S(N)(=O)=O)cc2)c1`, the Ki in assay [1] is 759 nM.

Take `COc1cccc(N2C(N)=NC(N)=NC2(C)C)c1`: in assay [1], the Ki is 22900 nM.

Take `CC1(C)N=C(N)N=C(N)N1c1cccc(S(N)(=O)=O)c1`: the Ki in assay [1] was 363000 nM.

`CC(C)(C)c1cccc(N2C(N)=NC(N)=NC2(C)C)c1`: the Ki in assay [1] was 5750 nM.

In the case of `CCOC(=O)c1cccc(N2C(N)=NC(N)=NC2(C)C)c1`, in assay [1], the Ki was 112000 nM.

In the case of `CC1(C)N=C(N)N=C(N)N1c1cccc(C#N)c1`, the Ki in assay [1] was 6030 nM.

As for `CC1(C)N=C(N)N=C(N)N1c1cccc(O)c1`, in assay [1], the Ki was 53700 nM.

Consider `CCCCCCCCCCCOc1cccc(N2C(N)=NC(N)=NC2(C)C)c1`, for which the Ki in assay [1] was 977 nM.

For the compound `CC1(C)N=C(N)N=C(N)N1c1cccc(OCC23CC4CC(CC(C4)C2)C3)c1`, in assay [1], the Ki is 3090 nM.

On to `CC1(C)N=C(N)N=C(N)N1c1cccc(COc2cc(Cl)c(Cl)cc2Cl)c1`, for which, in assay [1], the Ki was 69.2 nM. Besides, the EC50 with Leishmania major is 25.1 µM.

Take `CCOc1cccc(N2C(N)=NC(N)=NC2(C)C)c1`: the Ki in assay [1] is 38000 nM.

In the case of `CCc1cccc(OCc2cccc(N3C(N)=NC(N)=NC3(C)C)c2)c1`, in assay [1], the Ki is 126 nM.

In the case of `CC1(C)N=C(N)N=C(N)N1c1cccc(COc2cccc(C#N)c2)c1`, the Ki in assay [1] was 178 nM.

For `CCCCCCCCCCCCCCOc1cccc(N2C(N)=NC(N)=NC2(C)C)c1`, the Ki in assay [1] is 5890 nM.

In the case of `CC1(C)N=C(N)N=C(N)N1c1cccc(COc2cccc(Cl)c2)c1`, the Ki in assay [1] was 224 nM.

With `COc1cccc(OCc2cccc(N3C(N)=NC(N)=NC3(C)C)c2)c1`, the Ki in assay [1] was 151 nM. For the same compound, in the assay on Leishmania major, the EC50 is 309 µM.

`CC1(C)N=C(N)N=C(N)N1c1cccc(COc2cccc(CO)c2)c1`: in assay [1], the Ki was 646 nM.

On to `CC1(C)N=C(N)N=C(N)N1c1cccc(OCCCCOc2cccc(C(F)(F)F)c2)c1`, for which the Ki in assay [1] is 75.9 nM.

Regarding `CC1(C)N=C(N)N=C(N)N1c1ccccc1`, the Ki in assay [1] was 12600 nM.

For the compound `CC(=O)c1cccc(N2C(N)=NC(N)=NC2(C)C)c1`, in assay [1], the Ki is 39800 nM.

For the compound `CC1(C)N=C(N)N=C(N)N1c1cccc(C(F)(F)F)c1`, the Ki in assay [1] was 2190 nM.

On to `CC1(C)N=C(N)N=C(N)N1c1cccc(Cl)c1`, for which, in assay [1], the Ki is 1200 nM.

With `CC1(C)N=C(N)N=C(N)N1c1cccc(OCc2ccccc2)c1`, the Ki in assay [1] is 1910 nM.

Regarding `CN(Cc1cnc2nc(N)nc(N)c2n1)c1ccc(C(=O)N[C@@H](CCC(=O)O)C(=O)O)cc1` [METHOTREXATE], in the assay on Leishmania major, the EC50 is 1 µM.
